Measured values taken from ChEMBL document CHEMBL1914423, “New imidazo[2,1-b]thiazole derivatives: synthesis, in vitro anticancer evaluation, and in silico studies” (Eur J Med Chem, 2011).

Tests used:
HT-29 = experiment: Anticancer activity against human HT-29 cells assessed as cell growth at 10^-5 M after 48 hrs by SRB assay; type: functional; conditions: HT-29, 48 h, read-out: Activity
Summary of the method: (§1)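 NCI-60 single-dose screen at one concentration. Cells grown in RPMI 1640 with 5% FBS and 2 mM L-glutamine, plated at 5000–40,000 cells/well, and pre-incubated 24 h at 37 °C in 5% CO2 before DMSO-dissolved drug was added. Cells fixed with TCA, SRB-stained, absorbance read at 515 nm. Percent growth calculated against time-zero and untreated control plates.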

HL-60(TB) = experiment: Anticancer activity against human HL-60(TB) cells assessed as cell growth at 10^-5 M after 48 hrs by SRB assay; type: functional; conditions: HL-60, 48 h, read-out: Activity
Summary of the method: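 NCI-60 single-dose screen. Cells in RPMI 1640 with 5% FBS and 2 mM L-glutamine were plated at 5000–40,000 cells/well and preincubated 24 h at 37 °C before one compound concentration. Time-zero plates were TCA-fixed at drug addition. For suspension cells, settled cells were fixed with cold TCA, then SRB-stained and read at 515 nm. Percent growth was calculated from time-zero, control and treated absorbances.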

UACC-257 = experiment: Anticancer activity against human UACC257 cells assessed as cell growth at 10^-5 M after 48 hrs by SRB assay; type: functional; conditions: UACC-257, 48 h, read-out: Activity
Summary of the method: (§2)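 NCI-60 single-dose screen: cells in RPMI 1640 with 5% FBS and 2 mM L-glutamine, plated at 5000–40,000 cells/well by doubling time, and preincubated 24 h at 37 °C. Compound given at one concentration from DMSO stock. Cells TCA-fixed and SRB-stained, absorbance at 515 nm. Percent growth relative to time-zero and untreated controls; inhibition % = 100 − growth %.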

SNB-19 = experiment: Anticancer activity against human SNB19 cells assessed as cell growth at 10^-5 M after 48 hrs by SRB assay; type: functional; conditions: SNB-19, 48 h, read-out: Activity
SNB-75 = experiment: Anticancer activity against human SNB75 cells assessed as cell growth at 10^-5 M after 48 hrs by SRB assay; type: functional; conditions: SNB-75, 48 h, read-out: Activity; summary of the method: as §2
RXF 393 = experiment: Anticancer activity against human RXF393 cells assessed as cell growth at 10^-5 M after 48 hrs by SRB assay; type: functional; conditions: RXF 393, 48 h, read-out: Activity
BT-549 = experiment: Anticancer activity against human BT549 cells assessed as cell growth at 10^-5 M after 48 hrs by SRB assay; type: functional; conditions: BT-549, 48 h, read-out: Activity; summary of the method: as §1
LOX IMVI = experiment: Anticancer activity against human LOXIMVI cells assessed as cell growth at 10^-5 M after 48 hrs by SRB assay; type: functional; conditions: read-out: Activity; summary of the method: as §1
A549 = experiment: Anticancer activity against human A549 cells assessed as cell growth at 10^-5 M after 48 hrs by SRB assay; type: functional; conditions: A549, 48 h, read-out: Activity; summary of the method: as §1
CAKI-1 = experiment: Anticancer activity against human Caki1 cells assessed as cell growth at 10^-5 M after 48 hrs by SRB assay; type: functional; conditions: CAKI-1, 48 h, read-out: Activity; summary of the method: as §1
NCI/ADR-RES = experiment: Anticancer activity against human NCI/ADR-RES cells assessed as cell growth at 10^-5 M after 48 hrs by SRB assay; type: functional; conditions: read-out: Activity
DU-145 = experiment: Anticancer activity against human DU145 cells assessed as cell growth at 10^-5 M after 48 hrs by SRB assay; type: functional; conditions: DU-145, 48 h, read-out: Activity; summary of the method: as §1
SW-620 = experiment: Anticancer activity against human SW620 cells assessed as cell growth at 10^-5 M after 48 hrs by SRB assay; type: functional; conditions: SW-620, 48 h, read-out: Activity; summary of the method: as §2
HCC 2998 = experiment: Anticancer activity against human HCC2998 cells assessed as cell growth at 10^-5 M after 48 hrs by SRB assay; type: functional; conditions: HCC 2998, 48 h, read-out: Activity; summary of the method: as §1
EKVX = experiment: Anticancer activity against human EKVX cells assessed as cell growth at 10^-5 M after 48 hrs by SRB assay; type: functional; conditions: read-out: Activity; summary of the method: as §1
A498 = experiment: Anticancer activity against human A498 cells assessed as cell growth at 10^-5 M after 48 hrs by SRB assay; type: functional; conditions: A498, 48 h, read-out: Activity; summary of the method: as §1
OVCAR-4 = experiment: Anticancer activity against human OVCAR4 cells assessed as cell growth at 10^-5 M after 48 hrs by SRB assay; type: functional; conditions: OVCAR-4, 48 h, read-out: Activity
SK-MEL-2 = experiment: Anticancer activity against human SK-MEL-2 cells assessed as cell growth at 10^-5 M after 48 hrs by SRB assay; type: functional; conditions: SK-MEL-2, 48 h, read-out: Activity
OVCAR-5 = experiment: Anticancer activity against human OVCAR5 cells assessed as cell growth at 10^-5 M after 48 hrs by SRB assay; type: functional; conditions: OVCAR-5, 48 h, read-out: Activity
[1] = Antiproliferative activity against human A375P cells after 48 hrs by MTT assay; type: functional, cell-based
Summary of the method: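 A375P cells in DMEM with 10% FBS at 37 °C, 5% CO2. Seeded at 5×10³ cells/well, held 24 h, then treated with 12-point 3-fold serial dilutions for 48 h. Viability by MTT reduction. IC50 values are means of triplicate experiments.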

SF-268 = experiment: Anticancer activity against human SF268 cells assessed as cell growth at 10^-5 M after 48 hrs by SRB assay; type: functional; conditions: SF-268, 48 h, read-out: Activity
COLO 205 = experiment: Anticancer activity against human COLO205 cells assessed as cell growth at 10^-5 M after 48 hrs by SRB assay; type: functional; conditions: COLO 205, 48 h, read-out: Activity; summary of the method: as §1
UACC-62 = experiment: Anticancer activity against human UACC62 cells assessed as cell growth at 10^-5 M after 48 hrs by SRB assay; type: functional; conditions: UACC-62, 48 h, read-out: Activity; summary of the method: as §2
SF-539 = experiment: Anticancer activity against human SF539 cells assessed as cell growth at 10^-5 M after 48 hrs by SRB assay; type: functional; conditions: SF-539, 48 h, read-out: Activity
SR = experiment: Anticancer activity against human SR cells assessed as cell growth at 10^-5 M after 48 hrs by SRB assay; type: functional; conditions: read-out: Activity; summary of the method: as §2
MDA-MB-435 = experiment: Anticancer activity against human MDA-MB-435 cells assessed as cell growth at 10^-5 M after 48 hrs by SRB assay; type: functional; conditions: MDA-MB-435, 48 h, read-out: Activity
HOP-62 = experiment: Anticancer activity against human HOP62 cells assessed as cell growth at 10^-5 M after 48 hrs by SRB assay; type: functional; conditions: HOP-62, 48 h, read-out: Activity; summary of the method: as §1

Row | Compound | growth at 10 µM (HT-29) [%] | growth at 10 µM (HL-60(TB)) [%] | growth at 10 µM (UACC-257) [%] | growth at 10 µM (SNB-19) [%] | growth at 10 µM (SNB-75) [%] | growth at 10 µM (RXF 393) [%] | growth at 10 µM (BT-549) [%] | growth at 10 µM (LOX IMVI) [%] | growth at 10 µM (A549) [%] | growth at 10 µM (CAKI-1) [%] | growth at 10 µM (NCI/ADR-RES) [%] | growth at 10 µM (DU-145) [%] | growth at 10 µM (SW-620) [%] | growth at 10 µM (HCC 2998) [%] | growth at 10 µM (EKVX) [%] | growth at 10 µM (A498) [%] | growth at 10 µM (OVCAR-4) [%] | growth at 10 µM (SK-MEL-2) [%] | growth at 10 µM (OVCAR-5) [%] | IC50 [1] [µM] | also measured
1 | COc1cccc(-c2nc3sccn3c2-c2ccnc(NCCNC(=O)Nc3ccccc3)n2)c1 | 87.5 | 122 | 119 | 103 | 90.8 | 107 | 96 | 102 | 101 | 117 | 96.1 | 102 | 77.3 | 113 | 113 | 103 | 106 | 99.9 | 126 | > 10 | growth at 10 µM (SF-268): 103%; growth at 10 µM (COLO 205): 100%; growth at 10 µM (UACC-62): 86%; growth at 10 µM (SF-539): 43.8%; growth at 10 µM (SR): 93.1%; growth at 10 µM (MDA-MB-435): 96.6%; growth at 10 µM (HOP-62): 129%
2 | O=C(NCCNc1nccc(-c2c(-c3cccc(O)c3)nc3sccn23)n1)c1cc(N2CCOCC2)cc(C(F)(F)F)c1 | 49.2 | 102 | 16.7 | 125 | 83.2 | 77.8 | 84.8 | 52.3 | 88.6 | 82.5 | 103 | 110 | 126 | 109 | 88.6 | 92.8 | 133 | 64.5 | 101 | 4.4 | growth at 10 µM (SF-268): 102%; growth at 10 µM (COLO 205): 32.7%; growth at 10 µM (UACC-62): 8.5%; growth at 10 µM (SF-539): 101%; growth at 10 µM (SR): 97.3%; growth at 10 µM (MDA-MB-435): 34.7%; growth at 10 µM (HOP-62): 136%
3 | O=C(NCCNc1nccc(-c2c(-c3cccc(O)c3)nc3sccn23)n1)Nc1cc(C(F)(F)F)cc(C(F)(F)F)c1 | 63.1 | 97.3 | 57 | 90.8 | 66.1 | 41.4 | 87.6 | 60.6 | 57.7 | 72.3 | 87.8 | 97.1 | 73.5 | 65.5 | 52.2 | 86 | 121 | 110 | 96.5 | > 10 | growth at 10 µM (SF-268): 69.4%; growth at 10 µM (COLO 205): 45.1%; growth at 10 µM (UACC-62): 54.4%; growth at 10 µM (SF-539): 96.5%; growth at 10 µM (SR): 65.3%; growth at 10 µM (MDA-MB-435): 9.9%; growth at 10 µM (HOP-62): 118%
4 | COc1cccc(-c2nc3sccn3c2-c2ccnc(NCCNC(=O)c3cccc(C(F)(F)F)c3)n2)c1 | 49.8 | 83.6 | 78.4 | 102 | 85.3 | 60.5 | 78.1 | 54.7 | 56 | 50.6 | 38.4 | 67.7 | 103 | 87.1 | 76.2 | 63.5 | 89 | 77 | 97.8 | 4.8 | growth at 10 µM (SF-268): 71%; growth at 10 µM (COLO 205): 46.1%; growth at 10 µM (UACC-62): 30.1%; growth at 10 µM (SF-539): 88.3%; growth at 10 µM (SR): 63.2%; growth at 10 µM (MDA-MB-435): 38.8%; growth at 10 µM (HOP-62): 99.5%
5 | COc1cccc(-c2nc3sccn3c2-c2ccnc(NCCNC(=O)c3cc(N4CCOCC4)cc(C(F)(F)F)c3)n2)c1 | 58.5 | 113 | 89.5 | 103 | 72.2 | 72.6 | 81.1 | 79.2 | 82.2 | 83 | 76.5 | 94.6 | 109 | 98.7 | 84.8 | 86 | 107 | 76.2 | 110 | > 10 | growth at 10 µM (SF-268): 85.7%; growth at 10 µM (COLO 205): 73.3%; growth at 10 µM (UACC-62): 50.9%; growth at 10 µM (SF-539): 101%; growth at 10 µM (SR): 80.7%; growth at 10 µM (MDA-MB-435): 62.8%; growth at 10 µM (HOP-62): 112%
